Measurements taken from ChEMBL document CHEMBL1240406, “Identification of novel human immunodeficiency virus type 1-inhibitory peptides based on the antimicrobial peptide database” (Antimicrob Agents Chemother, 2010).
Active and inactive are the calls of the source. The rule behind the calls is not given here. Where a SMILES comes first, the peptide text is derived from it. [ ]: non-standard residue; d: D form. aThr = C[C@H](O)[C@H](N)C(=O)O

Tests used:
[1] = tested on: Human immunodeficiency virus 1; assay: Antiviral activity against HIV1 3B infected in human CEM-SS cells assessed as inhibition of viral replication after 6 days by XTT assay; format: functional, organism-based
How it was run: (§1)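 Peptides were added in triplicate at six serial concentrations, 0.32–100 μg/ml. Cultures were held at 37°C, 5% CO2 for 6 days, then stained with XTT. EC50 (virus inhibition) and TC50 (cell viability) were derived from the XTT read-out, and TI was taken from these.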

[2] = Cytotoxicity against human CEM-SS cells infected with HIV1 3B after 6 days by XTT assay; format: cell-based; conditions: read-out: TC50
[3] = Therapeutic index, ratio of TC50 for human CEM-SS cells infected with HIV1 3B to EC50 for HIV1 3B infected in human CEM-SS cells; format: cell-based; conditions: read-out: TI
How it was run: as §1, with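 “CEM-SS cells (2.5 × 10^3/well) in RPMI 1640 with 10% heat-inactivated FBS were infected with HIV-1 IIIB (MOI 0.0005–0.001). Peptides” for “Peptides”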

Escherichia coli = assay: Antibacterial activity against Escherichia coli K-12; format: functional, organism-based
[4] = Human immunodeficiency virus 1, 3B, CEM-SS, 144 h

Row | Molecule | EC50 [1, 4] [µM] | CC50 at 144 h [2] [µM] | selectivity ratio [3] | Activity (Escherichia coli) | EC50 ([1]; cem-ss) [µM]
1 | CC[C@H](C)[C@H](NC(=O)[C@H](CC(C)C)NC(=O)[C@@H]1CCCN1C(=O)[C@H](Cc1ccccc1)NC(=O)[C@H](CC(C)C)NC(=O)[C@@H](N)Cc1ccccc1)C(=O)N[C@H](C(=O)N[C@@H](CO)C(=O)N[C@@H](Cc1ccccc1)C(=O)N[C@@H](CC(C)C)C(=O)N[C@@H](CO)C(=O)N[C@@H](CCCCN)C(=O)N[C@H](C(=O)N[C@@H](CC(C)C)C(=O)O)C(C)C)[C@H](C)O | 16.7 | 34.6 | 2.07 |  | 
2 | CC[C@H](C)[C@H](NC(=O)[C@H](CCCCN)NC(=O)[C@H](CCC(=O)O)NC(=O)[C@H](CCCCN)NC(=O)[C@H](CO)NC(=O)[C@H](CCCCN)NC(=O)[C@H](CCCNC(=N)N)NC(=O)[C@H](Cc1ccccc1)NC(=O)[C@H](Cc1ccccc1)NC(=O)[C@H](CC(=O)O)NC(=O)CNC(=O)[C@H](CC(C)C)NC(=O)[C@@H](N)CC(C)C)C(=O)NCC(=O)N[C@@H](CCCCN)C(=O)N[C@@H](CCC(=O)O)C(=O)N[C@@H](Cc1ccccc1)C(=O)N[C@@H](CCCCN)C(=O)N[C@@H](CCCNC(=N)N)C(=O)N[C@H](C(=O)N[C@H](C(=O)N[C@@H](CCC(N)=O)C(=O)N[C@@H](CCCNC(=N)N)C(=O)N[C@H](C(=O)N[C@@H](CCCCN)C(=O)N[C@@H](CC(=O)O)C(=O)N[C@@H](Cc1ccccc1)C(=O)N[C@@H](CC(C)C)C(=O)N[C@@H](CCCNC(=N)N)C(=O)N[C@@H](CC(N)=O)C(=O)N[C@@H](CC(C)C)C(=O)N[C@H](C(=O)N1CCC[C@H]1C(=O)N[C@@H](CCCNC(=N)N)C(=O)N[C@H](C(=O)N[C@@H](CCC(=O)O)C(=O)N[C@@H](CO)C(=O)O)[C@@H](C)O)C(C)C)[C@@H](C)CC)C(C)C)[C@@H](C)CC |  |  |  | inactive | 
3 | CC[C@H](C)[C@H](NC(=O)[C@H](CC(C)C)NC(=O)[C@H](C)NC(=O)[C@@H]1CCCN1C(=O)[C@H](CCCNC(=N)N)NC(=O)[C@@H](N)Cc1ccccc1)C(=O)N[C@H](C(=O)N[C@@H](CCCNC(=N)N)C(=O)N[C@H](C(=O)N[C@@H](CCCCN)C(=O)NCC(=O)N[C@H](C(=O)N[C@@H](CCCNC(=N)N)C(=O)N[C@@H](CC(C)C)C(=O)O)[C@H](C)O)[C@H](C)O)C(C)C [Hyposin-5] (H-FRPALIVR[aThr]KG[aThr]RL-OH) | > 61.4 | > 61.4 |  |  | 
4 | CC[C@H](C)[C@H](NC(=O)[C@@H]1CCCN1C(=O)[C@H](Cc1cnc[nH]1)NC(=O)[C@H](CCCCN)NC(=O)[C@@H]1CCCN1C(=O)[C@@H](N)CCCNC(=N)N)C(=O)N[C@@H](CCCCN)C(=O)N[C@@H](Cc1cnc[nH]1)C(=O)N[C@@H](CCC(N)=O)C(=O)NCC(=O)N[C@@H](CC(C)C)C(=O)N1CCC[C@H]1C(=O)N[C@@H](CCC(N)=O)C(=O)N[C@@H](CCC(=O)O)C(=O)N[C@H](C(=O)N[C@@H](CC(C)C)C(=O)N[C@@H](CC(N)=O)C(=O)N[C@@H](CCC(=O)O)C(=O)N[C@@H](CC(N)=O)C(=O)N[C@@H](CC(C)C)C(=O)N[C@@H](CC(C)C)C(=O)N[C@@H](CCCNC(=N)N)C(=O)N[C@@H](Cc1ccccc1)C(=O)O)C(C)C [ISRACIDIN] | > 36.2 | > 36.2 |  |  | 
5 | CC[C@H](C)[C@H](NC(=O)[C@H](CO)NC(=O)[C@H](CC(C)C)NC(=O)[C@H](Cc1ccccc1)NC(=O)CN)C(=O)N[C@@H](CC(C)C)C(=O)N[C@@H](CCCCN)C(=O)N[C@@H](CCCCN)C(=O)N[C@H](C(=O)N[C@@H](CC(C)C)C(=O)N1CCC[C@H]1C(=O)N[C@@H](CCCCN)C(=O)N[C@H](C(=O)N[C@@H](CCSC)C(=O)N[C@@H](C)C(=O)N[C@@H](Cc1cnc[nH]1)C(=O)N[C@@H](CCSC)C(=O)N[C@@H](CCCCN)C(N)=O)C(C)C)C(C)C [MELECTIN] |  | 7.75 |  |  | 
6 | CC[C@H](C)[C@H](NC(=O)[C@H](CCCNC(=N)N)NC(=O)[C@H](CC(C)C)NC(=O)[C@H](CCC(N)=O)NC(=O)[C@H](CCCCN)NC(=O)[C@H](CC(C)C)NC(=O)[C@H](CC(C)C)NC(=O)[C@H](CC(C)C)NC(=O)[C@@H](NC(=O)[C@H](CCCCN)NC(=O)[C@H](CC(=O)O)NC(=O)[C@H](C)NC(=O)[C@@H](NC(=O)[C@H](CCCCN)NC(=O)[C@H](CCCCN)NC(=O)[C@H](CC(=O)O)NC(=O)[C@@H](NC(=O)[C@@H](N)Cc1cnc[nH]1)C(C)C)C(C)C)C(C)C)C(=O)N[C@@H](CCSC)C(=O)N[C@@H](CCCNC(=N)N)C(=O)N[C@@H](CC(C)C)C(=O)N[C@@H](CC(C)C)C(=O)N[C@H](C(=O)N[C@@H](CCCNC(=N)N)C(=O)N[C@@H](CC(C)C)C(=O)O)[C@@H](C)O [SPINIGERIN] | 3.05 | > 33.3 | > 10.9 |  | 
7 | Cc1cn([C@H]2C[C@H](N=[N+]=[N-])[C@@H](CO)O2)c(=O)[nH]c1=O [ZIDOVUDINE] |  | > 0.5 |  |  | 
8 | H-FFHHIFRGIVHVGKTIHRLVTG-OH [Piscidin 3] |  | 6.9 |  |  | 
9 | H-GAWKNFWSSLRKGFYDGEAGRAIRR-OH | > 34.1 | > 34.1 |  |  | 
10 | H-GFGKAFHSVSNFAKKHKTA-NH2 [STYELIN A] | > 48.5 | > 48.5 |  |  | 
11 | H-GFKDLLKGAAKALVKTVLF-NH2 [Ascaphin-8] | 1.2 | 2.9 | 2.4 |  | 
12 | H-GFKRIVQRIKDFLRNLV-NH2 | 0.76 | 10.8 | 14.2 |  | 
13 | H-GFLDIIEKIAKSW-OH | 10.5 | > 65.8 | > 6.3 |  | 
14 | H-GIFDKLAKEISIW-OH | > 65.8 | > 65.8 |  |  | 
15 | H-GIIDIAKKLFESW-OH | 20.1 | > 65.8 | > 3.3 |  | 
16 | H-GIWDTIKSMGKVFAGKILQNL-NH2 [Brevinin-2] | 1.65 | 7.42 | 4.49 |  | 
17 | H-GIWSDLAEIIKKF-OH |  | > 65.8 |  |  | 
18 | H-GKPRPYSPRPTSHPRPIRV-OH [DROSOCIN] | > 45.5 | > 45.5 |  |  | 
19 | H-GLADFLNKAVGKVVDFVKS-NH2 [Desertcolin 1] | > 49.9 | > 49.9 |  |  | 
20 | H-GLFDIIKKIAESW-OH | 11.7 | 37 | 3.2 |  | 
21 | H-GLKKLLGKLLKKLGKLLLK-OH | > 47.5 | 25.1 | < 0.5 | Active | 
22 | H-GLLGLLGSVVSHVVPAIVGHF-NH2 [Maculatin 1.3] | 4 | 8.02 | 2.01 |  | 
23 | H-GLNTLKKVFQGLHEAIKLINNHVQ-OH | 35.7 | > 36.8 |  |  | 

Row | Molecule | EC50 [1, 4] [µM] | CC50 at 144 h [2] [µM] | selectivity ratio [3] | Activity (Escherichia coli) | EC50 ([1]; cem-ss) [µM]
24 | H-GLRRLLGRLLRRLGRLLLR-OH | 4.4 | 25.7 | 5.8 |  | 
25 | H-GLRSKIWLWVLLMIWQESNKFKKM-OH | 31.6 | > 32.9 | > 1.04 |  | 
26 | H-GLRSRIWLWVLLMIWQESNRFKRM-OH | 1.25 | > 32.1 | > 25.7 |  | 
27 | H-GLWEKIDKFASII-OH | > 65.8 | > 65.8 |  |  | 
28 | H-GMASKAGAIAGKIAKVALKAL-NH2 | > 50.8 | > 50.8 |  |  | 
29 | H-GNNRPVYIPQPRPPHPRI-OH [Apidaecin IA] | > 47.4 | > 47.4 |  |  | 
30 | H-GWFDIIKKIASEL-OH | 10.7 | 38.9 | 3.6 |  | 
31 | H-GWFDVVKHIAKRF-NH2 | 2.99 | 10.6 | 3.55 |  | 
32 | H-GWLKKIESIIDAF-OH | 29.5 | > 65.8 | > 2.2 |  | 
33 | H-IKWKKLLRAAKRIL-NH2 | > 57.6 | 1.3 | < 0.02 |  | 
34 | H-ILGPVLGLVSDTLDDVLGIL-OH | > 49.4 | > 49.4 |  |  | 
35 | H-ILGPVLGLVSRTLRRVLGIL-OH | 2.2 | 8.7 | 3.9 |  | 
36 | H-INLKAIAALAKKLL-OH | > 67.6 | > 67.6 |  |  | 
37 | H-IWLTALKFLGKHAAKHLAKQQLSKL-OH [Lycotoxin I] | > 35.2 | 2.4 | < 0.07 |  | 
38 | H-KGRGKQGGKVRAKAKTRSS-OH [Parasin I] | > 50 | > 50 |  |  | 
39 | H-LLKELWTKIKGAGKAVLGKIKGLL-OH [Ponericin L2] |  | 24.7 | 17.6 |  | 1.4
40 | H-NLVSGLIEARKYLEQLHRKLKNRKV-OH | > 33.3 | > 33.3 |  |  | 
41 | H-RQRVEELSKFSKKGAAARRRK-OH [Misgurin] | > 40 | > 40 |  |  | 
42 | H-SLSRFLRFLKIVYRRAF-NH2 | 0.83 | 8.6 | 10.4 |  | 
43 | H-SWKSMAKKLKEYMEKLKQRA-OH [Latarcin 3a] | 32.7 | > 40.3 | > 1.23 |  | 
44 | H-VDKPDYRPRPRPPNM-OH [Metalnikowin I] | > 54.4 | > 54.4 |  |  | 
45 | H-VFQFLGRIIHHVGNFVHGFSHVF-OH [Clavanin B] | 7.1 | 37.1 | > 5.18 |  | 
